Measurements: ChEMBL document CHEMBL1144355, “Synthesis and antibacterial activity of the 4-quinolone-3-carboxylic acid derivatives having a trifluoromethyl group as a novel N-1 substituent” (2005)
Converted amounts (≈) assume the structure as drawn.

Legend:
Assay type in all cases: functional
Streptococcus pneumoniae = test: In vitro antibacterial activity against Streptococcus pneumoniae type III
Procedure, shortened: (§1)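 MIC (μg/mL) determined by agar dilution on Mueller–Hinton agar. Plates were incubated at 35 °C for 18 h. MIC was taken as the lowest agent concentration that prevented visible growth.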

Escherichia coli = test: In vitro antibacterial activity against Escherichia coli NIHJ JC-2; procedure, shortened: as §1
Staphylococcus aureus = test: In vitro antibacterial activity against Staphylococcus aureus Smith; procedure, shortened: as §1
Pseudomonas aeruginosa = test: In vitro antibacterial activity against Pseudomonas aeruginosa IID1210; procedure, shortened: as §1

SMILES | MIC (Streptococcus pneumoniae) | MIC (Escherichia coli) | MIC (Staphylococcus aureus) | MIC (Pseudomonas aeruginosa)
CN1CCN(c2cc3c(cc2F)c(=O)c(C(=O)O)cn3C)CC1 | 6.25 µg/mL (≈ 19.6 µM) | 0.05 µg/mL (≈ 0.157 µM) | 0.39 µg/mL (≈ 1.22 µM) | 1.56 µg/mL (≈ 4.89 µM)
CCn1cc(C(=O)O)c(=O)c2cc(F)c(N3CCNCC3)cc21 [NORFLOXACIN] | 3.13 µg/mL (≈ 9.8 µM) | 0.05 µg/mL (≈ 0.157 µM) | 0.39 µg/mL (≈ 1.22 µM) | 1.56 µg/mL (≈ 4.89 µM)
CN1CCN(c2cc3c(cc2F)c(=O)c(C(=O)O)cn3C(F)(F)F)CC1.Cl | 3.13 µg/mL | 0.05 µg/mL | 0.78 µg/mL | 6.25 µg/mL
CCn1cc(C(=O)O)c(=O)c2cc(F)c(N3CCN(C)CC3)cc21 [PEFLOXACIN] | 3.13 µg/mL (≈ 9.39 µM) | 0.025 µg/mL (≈ 0.075 µM) | 0.2 µg/mL (≈ 0.6 µM) | 1.56 µg/mL (≈ 4.68 µM)
NC1CCN(c2cc3c(cc2F)c(=O)c(C(=O)O)cn3C(F)(F)F)C1 (stereo unspecified) | 12.5 µg/mL (≈ 34.8 µM) | 0.39 µg/mL (≈ 1.09 µM) | 1.56 µg/mL (≈ 4.34 µM) | > 12.5 µg/mL

Stronger by MIC (Streptococcus pneumoniae), values ahead:

MIC (Streptococcus pneumoniae) | MIC (Escherichia coli) | MIC (Staphylococcus aureus) | MIC (Pseudomonas aeruginosa) | SMILES
1.56 µg/mL (≈ 4.44 µM) | 0.0125 µg/mL (≈ 0.0356 µM) | 0.2 µg/mL (≈ 0.569 µM) | 1.56 µg/mL (≈ 4.44 µM) | CN1CCN(c2cc3c(cc2F)c(=O)c(C(=O)O)cn3CCF)CC1
0.78 µg/mL (≈ 2.16 µM) | 0.025 µg/mL (≈ 0.0692 µM) | 0.2 µg/mL (≈ 0.553 µM) | 1.56 µg/mL (≈ 4.32 µM) | CN1CCN(c2cc3c(cc2F)c(=O)c(C(=O)O)cn3C(C)(C)C)CC1
0.39 µg/mL (≈ 0.934 µM) | 0.1 µg/mL (≈ 0.24 µM) | 0.1 µg/mL (≈ 0.24 µM) | 3.13 µg/mL (≈ 7.5 µM) | CN1CCN(c2cc3c(cc2F)c(=O)c(C(=O)O)cn3-c2ccc(F)cc2F)CC1
0.39 µg/mL (≈ 1.13 µM) | ≤ 0.0063 µg/mL | 0.1 µg/mL (≈ 0.29 µM) | 0.78 µg/mL (≈ 2.26 µM) | CN1CCN(c2cc3c(cc2F)c(=O)c(C(=O)O)cn3C2CC2)CC1
